The target of test [1] is T1, Vent(exo^−) polymerase (Thermococcus litoralis, UniProt P30317, D141A/DEL1082-1471/DEL495-1032/E143A).
T1 sequence (P30317 with tags, fused parts or gaps D141A/E143A/DEL495-1032/DEL1082-1471): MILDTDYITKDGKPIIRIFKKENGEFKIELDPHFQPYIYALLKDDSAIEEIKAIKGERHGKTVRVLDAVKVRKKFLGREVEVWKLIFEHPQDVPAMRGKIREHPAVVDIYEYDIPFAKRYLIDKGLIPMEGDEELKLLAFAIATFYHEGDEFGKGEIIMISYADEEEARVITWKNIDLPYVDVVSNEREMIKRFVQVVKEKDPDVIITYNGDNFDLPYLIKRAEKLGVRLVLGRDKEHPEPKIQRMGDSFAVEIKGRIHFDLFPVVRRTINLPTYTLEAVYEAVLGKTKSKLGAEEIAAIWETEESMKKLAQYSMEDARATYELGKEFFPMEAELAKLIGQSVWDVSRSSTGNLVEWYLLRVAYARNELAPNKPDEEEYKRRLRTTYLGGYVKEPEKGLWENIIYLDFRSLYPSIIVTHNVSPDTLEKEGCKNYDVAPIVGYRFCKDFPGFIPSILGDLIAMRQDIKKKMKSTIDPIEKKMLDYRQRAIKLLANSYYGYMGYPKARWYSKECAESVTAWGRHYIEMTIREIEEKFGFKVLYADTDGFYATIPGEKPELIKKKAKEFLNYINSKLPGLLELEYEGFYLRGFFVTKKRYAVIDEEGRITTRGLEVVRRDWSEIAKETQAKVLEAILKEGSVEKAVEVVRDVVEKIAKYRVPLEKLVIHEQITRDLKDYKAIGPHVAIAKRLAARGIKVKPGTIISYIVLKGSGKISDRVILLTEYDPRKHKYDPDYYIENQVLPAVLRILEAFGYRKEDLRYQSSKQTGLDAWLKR
Particulars: cited from earlier work.

Test [2] concerns the target T1, Vent(exo^−) polymerase. The test can be described thus: Nucleotide selectivity. It counts as biochemical. The note with it: each mismatch combination. In short, it runs like this:
(§1)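 Base discrimination was measured by PEP assay. OligoTemplate-4 was replaced with 40 nM oligoTemplate-2 or oligoTemplate-5 to give mismatched template bases. For the T—G mismatch, 5 nM BODIPY-FL primer-3 was hybridised to 40 nM oligoTemplate-8. The selectivity ratio is the mismatched IC50 divided by the matched IC50.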

The target in test [3] is T1, Vent(exo^−) polymerase. The test can be described thus: PCR of TCF1 exons 2 and 10 with TTP or HOMedUTP. The format is biochemical. Particulars: 200 μM each dNTP. In short, it runs like this:
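Human genomic DNA (~50 ng) was amplified with 0.4 µM primer pairs and one unit of Vent(exo−). Buffer was 1× ThermoPol (20 mM Tris–HCl pH 8.8, 2 mM MgSO4, etc.) with 1 M betaine. dATP, dCTP and dGTP were at 200 μM each, with TTP or HOMedUTP. Cycling: 95°C 4 min; 35× (95°C 30 s, 59°C 30 s, 72°C 90 s); 72°C 7 min. Expected products: 602 bp (exon 2) and 670 bp (exon 10).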

The target in test [4] is T2, Therminator polymerase (Thermococcus sp., UniProt Q56366, A485L/D141A/E143A).
T2 sequence (Q56366 1-775 D141A/E143A/A485L): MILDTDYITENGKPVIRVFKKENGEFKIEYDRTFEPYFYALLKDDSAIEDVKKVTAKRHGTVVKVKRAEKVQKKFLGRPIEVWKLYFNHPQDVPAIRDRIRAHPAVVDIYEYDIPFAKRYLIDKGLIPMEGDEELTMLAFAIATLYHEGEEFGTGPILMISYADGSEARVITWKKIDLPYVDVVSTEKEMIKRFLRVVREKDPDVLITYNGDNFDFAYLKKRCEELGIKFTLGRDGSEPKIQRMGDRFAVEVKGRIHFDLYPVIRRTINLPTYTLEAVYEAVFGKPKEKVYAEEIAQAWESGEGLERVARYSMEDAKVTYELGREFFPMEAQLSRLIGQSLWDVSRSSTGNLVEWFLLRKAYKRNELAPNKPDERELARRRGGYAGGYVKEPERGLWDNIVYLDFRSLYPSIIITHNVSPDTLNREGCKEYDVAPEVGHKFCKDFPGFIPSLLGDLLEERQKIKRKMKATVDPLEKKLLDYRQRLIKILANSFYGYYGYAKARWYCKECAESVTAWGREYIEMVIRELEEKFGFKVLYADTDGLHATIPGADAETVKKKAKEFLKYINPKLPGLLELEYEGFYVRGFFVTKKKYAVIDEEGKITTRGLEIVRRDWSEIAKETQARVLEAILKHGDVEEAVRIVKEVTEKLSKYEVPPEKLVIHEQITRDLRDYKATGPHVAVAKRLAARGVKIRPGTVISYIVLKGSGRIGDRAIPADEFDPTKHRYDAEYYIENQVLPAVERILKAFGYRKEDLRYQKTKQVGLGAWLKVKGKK
The test can be described thus: Nucleotide selectivity. It counts as biochemical. Put shortly: as §1

Test [5] has as its target T2, Therminator polymerase. The test can be described thus: Weighted-sum assay for termination. The format is biochemical. Particulars: nucleotide at 3 μM (∼1000× IC50), oligoTemplate-7.
In test [6] the target is T1, Vent(exo^−) polymerase. The test can be described thus: Weighted-sum assay for termination. The note with it: nucleotide at 3 μM (∼1000× IC50), oligoTemplate-7. It counts as biochemical.
A short description of test [7]: Photochemical cleavage studies. It counts as physicochemical. Particulars: 50 mM NaN3; 365 nm UV; incorporated in primer-1/oligoTemplate-4. Put shortly: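 Analogs (100 nM final) were incorporated as in PEP on BODIPY-FL primer-1/oligoTemplate-4 (10 nM/80 nM). Reactions were quenched in FBD solution (20% formamide, 10 mM Na2EDTA pH 8.0, Blue Dextran) or 50 mM sodium azide. Samples were irradiated at 365 nm for various times, then iced, mixed with formamide stop solution and run on an AB 377 sequencer. DT50 is the time for 50% cleavage, from triplicates ± 1 SD.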

In the next test the target is TaqFS polymerase (Thermus aquaticus, UniProt P19821, F667Y/G46D). The test can be described thus: PEP. The format is biochemical. The note with it: TaqFS; Not Active = no visible +1 band in 377 gel image at 100 μM. In short, it runs like this: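 Polymerase end-point assay for single-base incorporation. 5 nM BODIPY-FL-labelled primer-1 was hybridised to 40 nM oligoTemplate-4, with the interrogation base complementary to dU. Absence of a +1 band on the 377 gel image at 100 μM counts as not active. IC50 was averaged from triplicates ± 1 SD. Incorporation bias is the analog IC50 divided by the natural-nucleotide (HOMedUTP) IC50.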

Test [8] concerns the target T2, Therminator polymerase. In words: Ten cycle CRT sequencing. It counts as biochemical. The note with it: 3 μM; UV cleavage in 50 mM sodium azide. In short, it runs like this: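 Biotinylated oligoTemplate-7 was bound to streptavidin M-270 beads with BODIPY-FL primer-2S, then preloaded with 0.5 U Therminator in 1× ThermoPol on ice for 5 min. Each cycle: incorporation at 65°C for 5 min, W10 washes, then 365 nm UV (~0.7 W/cm2, 4× 1 min) in 50 mM azide and ThermoPol washes. After ten cycles, products were run on a 10% polyacrylamide gel (377). Band quantification gave cycle efficiency (incorporation × cleavage) and dephasing (%n–2, %n–1, %n+1).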

Where “and” joins values, the source holds several entries; their conditions need not be identical. Identical values can stand only once.

Sequence of TaqFS polymerase (P19821 whole entry G46D/F667Y): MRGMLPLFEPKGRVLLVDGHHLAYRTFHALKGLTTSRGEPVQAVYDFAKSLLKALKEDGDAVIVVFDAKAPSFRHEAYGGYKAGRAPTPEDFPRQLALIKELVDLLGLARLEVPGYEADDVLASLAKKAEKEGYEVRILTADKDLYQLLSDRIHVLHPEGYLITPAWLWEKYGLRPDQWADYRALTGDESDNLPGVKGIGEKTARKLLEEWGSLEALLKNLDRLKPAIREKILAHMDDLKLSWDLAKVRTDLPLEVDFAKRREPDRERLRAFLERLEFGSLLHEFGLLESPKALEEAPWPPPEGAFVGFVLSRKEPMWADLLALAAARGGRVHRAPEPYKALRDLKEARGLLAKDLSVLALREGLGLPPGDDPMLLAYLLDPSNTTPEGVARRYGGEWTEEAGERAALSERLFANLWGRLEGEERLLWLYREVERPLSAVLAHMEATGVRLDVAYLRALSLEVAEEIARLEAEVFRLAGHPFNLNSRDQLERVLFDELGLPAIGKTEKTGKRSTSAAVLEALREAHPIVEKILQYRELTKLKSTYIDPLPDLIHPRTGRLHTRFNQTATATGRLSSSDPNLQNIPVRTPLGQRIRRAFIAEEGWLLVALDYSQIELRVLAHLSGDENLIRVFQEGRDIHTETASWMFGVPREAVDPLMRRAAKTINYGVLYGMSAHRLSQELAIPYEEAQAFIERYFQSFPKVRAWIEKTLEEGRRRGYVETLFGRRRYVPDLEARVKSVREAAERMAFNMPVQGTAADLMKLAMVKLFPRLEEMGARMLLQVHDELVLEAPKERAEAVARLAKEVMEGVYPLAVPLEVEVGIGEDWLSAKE

Regarding `C=CCO[C@H]1C[C@H](n2cnc3c(N)ncnc32)O[C@@H]1COP(=O)(O)OP(=O)(O)OP(=O)(O)O` [3′-O-allyl-dATP], the “Incorporation by polymerase (in words)” value on Vent(exo^−) polymerase [1] is recorded as “not efficiently incorporated”.

With `O=c1[nH]c(=O)n([C@H]2C[C@H](O)[C@@H](COP(=O)(O)OP(=O)(O)OP(=O)(O)O)O2)cc1CO` [HOMedUTP, 5-hydroxymethyl-2′-deoxyuridine triphosphate], the “Selectivity ratio (mismatched IC50/matched IC50)” value at Vent(exo^−) polymerase [2] is “greater than three orders of magnitude”. Also, on Vent(exo^−) polymerase [3], the “PCR product yield and size, HOMedUTP in place of TTP” value was “Comparable yields and product size”.

Turning to `Cc1cn([C@H]2C[C@H](O)[C@@H](COP(=O)(O)OP(=O)(O)OP(=O)(O)O)O2)c(=O)n(Cc2ccccc2[N+](=O)[O-])c1=O` [T.I, N^3-(2-Nitrobenzyl)-thymidine-5’-triphosphate], the “Selectivity ratios / mismatch discrimination (in words)” value on Therminator polymerase [4] is “indiscriminately against all mismatched template bases”.

As to `CC(C)[C@H](OCc1cn([C@H]2C[C@H](O)[C@@H](COP(=O)(O)OP(=O)(O)OP(=O)(O)O)O2)c(=O)[nH]c1=O)c1ccccc1[N+](=O)[O-]` [dU.IV, 5-[(S)-1-(2-Nitrophenyl)-2-methyl-propyloxy]methyl-2'-deoxyuridine-5’-triphosphate], the Weighted-sum value at Therminator polymerase [5] was 1.9 and 1.9 ± 0.2; on Vent(exo^−) polymerase [6], 1.7 and 1.7 ± 0.1. On Therminator polymerase [4], the “Selectivity ratios / mismatch discrimination (in words)” value was “almost three orders of magnitude”. In [7], the “DT50 values (time at which 50% of 2-nitrobenzyl groups were photochemically cleaved)” value was 1.8 s and 1.8 ± 0.1 s.

Regarding `CC(C)(C)[C@H](OCc1cn([C@H]2C[C@H](O)[C@@H](COP(=O)(O)OP(=O)(O)OP(=O)(O)O)O2)c(=O)[nH]c1=O)c1ccccc1[N+](=O)[O-]` [dU.V, 5-[(S)-1-(2-nitrophenyl)-2,2-dimethyl-propyloxy]methyl-2'-deoxyuridine-5’-triphosphate], on TaqFS polymerase, the “IC50 values (activity in words)” value is “not incorporated”. Moreover, the Weighted-sum value on Therminator polymerase [5] was 1.0 and 1.0 ± 0.0; on Vent(exo^−) polymerase [6], 1.0 and 1.0 ± 0.0. Also, the “Selectivity ratios / mismatch discrimination (in words)” value at Therminator polymerase [4] is reported as “almost three orders of magnitude”. The “DT50 values (time at which 50% of 2-nitrobenzyl groups were photochemically cleaved)” value in [7] is 1.3 s and 1.3 ± 0.1 s. Besides, on Therminator polymerase [8], the “Overall signal of reaction products over the 10 CRT cycles” value is given as “remained relatively constant”.

The values are drawn from publication PMC3064798 (Nucleic Acids Research, 2011).
